“Also recorded” adds a separate entry of the source. Where two headings read alike, the source gives them in different places.
What was measured:
[1] = biological target: T1, mCD1d:Ig fusion protein (dimeric CD1d) (Mus musculus, UniProt P11609); assay: Competitive binding assay on microarray; conditions: for binding with CD1d stronger than α-GalCer: relative to α-GalCer
T1 sequence (P11609 22-305 limits assumed): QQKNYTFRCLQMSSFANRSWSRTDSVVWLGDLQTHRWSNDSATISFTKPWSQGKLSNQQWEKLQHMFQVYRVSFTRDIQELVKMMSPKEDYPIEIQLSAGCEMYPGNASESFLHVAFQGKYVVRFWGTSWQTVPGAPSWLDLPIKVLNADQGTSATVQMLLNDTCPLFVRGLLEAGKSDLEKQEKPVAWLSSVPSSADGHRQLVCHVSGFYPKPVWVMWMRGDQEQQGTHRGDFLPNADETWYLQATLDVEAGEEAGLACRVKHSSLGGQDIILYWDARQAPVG
T1 sequence (P01887 21-119 partner): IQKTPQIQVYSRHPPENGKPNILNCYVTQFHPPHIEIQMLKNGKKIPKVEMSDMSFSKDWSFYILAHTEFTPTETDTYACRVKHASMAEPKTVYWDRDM
Outline: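 Glass slides carry a covalently attached amine-linked α-GalCer analogue printed at 100 μM. Test compound (400 to 0.1 μM, 1.0% DMSO) is preincubated with dimeric mCD1d:Ig (500 nM) for 5–8 h. Mixture goes on slides 1 h at room temperature, humidified. Detection uses precomplexed biotinylated rat anti-mCD1d (20 μg/mL) plus Cy3-streptavidin (10 μg/mL), 1 h, then a 595 nm scan. Ki is fitted to a competitive surface-binding equation.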

[2] = test system: human Vα24+ NKT cell line cocultured with Hela cells transfected with human CD1d; assay: Cytokine secretion assay using human NKT cell lines; assay type: cell-based; conditions: for IFN-γ secretion normalized to α-GalCer / IL-4 secretion normalized to α-GalCer: 10 ng/mL glycolipid, 24 h, ELISA, relative to α-GalCer = 1.00; for IFN-γ/IL-4 ratio: IFN-γ ratio/IL-4 ratio, normalized to α-GalCer
Outline: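 Vα24+ NKT lines come from bead-isolated leukopak T cells. They were expanded 10 days on irradiated (3000 rads) CD14-derived immature DCs with 100 ng/mL α-GalCer and 10 IU/mL IL-2. Assay: 20 000 NKT cells plus 2 × 10^4 irradiated (10 000 rads) human CD1d-transfected HeLa cells, 10 ng/mL test compound, 24 h. Supernatant IFN-γ or IL-4 by ELISA, normalised to α-GalCer; triplicate, mean ± SD.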

[3] = biological target: CD1d; conditions: read-out: dissociation constant from ITC; cited from earlier work
[4] = biological target: CD1d; conditions: read-out: dissociation constant from IEF; cited from earlier work

SMILES | binding with CD1d stronger than α-GalCer [1] | binding enhancement compared with parent compound 13 ([1]; relative to compound 13) | binding to CD1d (in words) [1] | Ki [1] | Ki versus KD,surf (fold) ([1]; solution Ki compared with KD,surf of surface α-GalCer) | IFN-γ secretion normalized to α-GalCer [2] | IL-4 secretion normalized to α-GalCer [2] | IFN-γ/IL-4 ratio [2] | IFN-γ production (in words) [2] | Kd [3] | Kd [4]
CCCCCCCCCCCCCC[C@@H](O)[C@@H](O)[C@H](CO[C@H]1O[C@H](CO)[C@H](O)[C@H](O)[C@H]1O)NC(=O)CCCCCCCc1ccc(OC)cc1 [Compound 19] |  |  |  |  |  | 2.25 ± 0.06 | 0.79 ± 0.06 | 2.85 ± 0.10 | highest IFN-γ cytokine production |  | 
CCCCCCCCCCCCCC[C@@H](O)[C@@H](O)[C@H](CO[C@H]1O[C@H](CO)[C@H](O)[C@H](O)[C@H]1O)NC(=O)CCCCCCCc1ccc(C(F)(F)F)cc1 [Compound 20] |  |  |  |  |  | 1.43 ± 0.07 | 0.76 ± 0.08 | 1.88 ± 0.08 |  |  | 
CCCCCCCCCCCCCCCCCCCCCCCCCC(=O)N[C@@H](CO[C@H]1O[C@H](CO)[C@H](O)[C@H](O)[C@H]1O)[C@H](O)[C@H](O)CCCCCCCCCCCCCC [α-GalCer, α-galactosylceramide, reference compound] |  |  |  | 16 ± 2.1 µM | 30–140 fold | 1.00 | 1.00 | 1.00 |  | 9.7 µM | 5.9 µM

More lines, main results first:

binding with CD1d stronger than α-GalCer [1] | binding enhancement compared with parent compound 13 ([1]; relative to compound 13) | binding to CD1d (in words) [1] | Ki [1] | Ki versus KD,surf (fold) ([1]; solution Ki compared with KD,surf of surface α-GalCer) | SMILES | IFN-γ secretion normalized to α-GalCer [2] | IL-4 secretion normalized to α-GalCer [2] | IFN-γ/IL-4 ratio [2] | IFN-γ production (in words) [2] | Kd [3] | Kd [4]
approximately 1 order of magnitude |  |  |  |  | CCCCCCCCCCCCCCC(O)C(O)C(COC1OC(CO)C(O)C(O)C1O)NC(=O)CCCCCCCc1ccccc1 (centres unmarked) [Compound 13] | 1.80 ± 0.15 | 0.87 ± 0.27 | 2.07 ± 0.26 |  |  | 
2 order of magnitude | approximately 1 order of magnitude |  |  |  | CCCCCCCCCCCCCCC(O)C(O)C(COC1OC(CO)C(O)C(O)C1O)NC(=O)CCCCCCCc1ccc(F)cc1 (centres unmarked) [Compound 18] | 2.39 ± 0.13 | 0.80 ± 0.09 | 3.00 ± 0.16 | highest IFN-γ cytokine production; also recorded: highest IFN-γ secretion |  | 
 |  | lower binding activity |  |  | CCCCCCCCCCCCCC[C@@H](O)[C@@H](O)[C@H](CO[C@H]1O[C@H](CO)[C@H](O)[C@H](O)[C@H]1O)NC(=O)CCCCCCCCCCc1ccc(-c2ccccc2)cc1 [Compound 25] | 0.33 ± 0.001 | 0.61 ± 0.06 | 0.55 ± 0.04 | less IFN-γ production |  | 

From article PMC4455950 (Journal of the American Chemical Society, 2008)
